High-throughput results from PubChem.
Most compounds without a hit are left out; they make up all but 2.3% or so of the library.
TRPC6 inh = mouse TRPC6 channel inhibitors, primary screen, cell-based, HEK293, membrane potential dye; B-score at 10 µM; 310,000 tested, 1.1% active; Short transient receptor potential channel 6 (Mus musculus), Q61143; ACh-evoked depolarization; stronger effect = lower value;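 active = B-score under library mean minus 3 SD, initial fluorescence not abnormally high, positive integrated signal ratio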;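 note: B-score derived from integrated fluorescence ratio over the kinetic read; more negative B-score means stronger inhibition of depolarization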
TRPC4 act = activators of mouse TRPC4 channel, primary screen, Fluo4 calcium, HEK293 TRPC4beta/mu-opioid cells; Fluo4 calcium fluorescence; stronger effect = higher value; B-score at 10 µM; Short transient receptor potential channel 4 (Mus musculus), Q9QUQ5; 310,000 tested, 0.49% active;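 active = B-score above 5 SD of library B-scores, and initial fluorescence ratio not above library mean plus 5 SD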;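 note: positive B-score marks a calcium rise read as TRPC4 activation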
Target sequence (Q9QUQ5 whole entry, looked up): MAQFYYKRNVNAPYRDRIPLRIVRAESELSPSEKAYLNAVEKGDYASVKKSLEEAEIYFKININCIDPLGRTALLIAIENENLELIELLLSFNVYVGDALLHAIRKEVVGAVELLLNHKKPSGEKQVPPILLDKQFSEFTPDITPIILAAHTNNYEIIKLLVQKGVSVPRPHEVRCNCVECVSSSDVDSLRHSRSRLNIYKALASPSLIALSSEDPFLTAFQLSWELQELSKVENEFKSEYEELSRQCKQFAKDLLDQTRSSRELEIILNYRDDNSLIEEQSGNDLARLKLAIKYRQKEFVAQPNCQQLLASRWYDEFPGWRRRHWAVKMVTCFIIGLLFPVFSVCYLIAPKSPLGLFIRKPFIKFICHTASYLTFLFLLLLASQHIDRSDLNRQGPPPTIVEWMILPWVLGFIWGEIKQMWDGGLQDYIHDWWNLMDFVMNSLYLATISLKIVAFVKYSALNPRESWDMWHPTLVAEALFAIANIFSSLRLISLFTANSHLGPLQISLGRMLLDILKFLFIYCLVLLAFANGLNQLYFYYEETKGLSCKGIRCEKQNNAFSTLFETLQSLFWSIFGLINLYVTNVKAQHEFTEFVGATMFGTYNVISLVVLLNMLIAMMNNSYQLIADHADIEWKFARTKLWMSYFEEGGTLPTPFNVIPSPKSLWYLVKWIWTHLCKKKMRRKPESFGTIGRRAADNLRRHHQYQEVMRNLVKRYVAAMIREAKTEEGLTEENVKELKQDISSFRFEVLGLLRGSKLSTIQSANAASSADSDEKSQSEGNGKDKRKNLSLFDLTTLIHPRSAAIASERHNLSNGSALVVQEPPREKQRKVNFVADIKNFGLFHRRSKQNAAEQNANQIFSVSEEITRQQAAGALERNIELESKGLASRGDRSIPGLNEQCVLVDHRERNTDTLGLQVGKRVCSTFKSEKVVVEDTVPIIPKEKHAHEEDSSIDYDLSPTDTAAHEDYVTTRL
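Assay system: HEK293 stable line with TRPC4beta plus mu-opioid receptor. Times: dye 45 min RT, read 110 s. Measured by: kinetic Fluo4 calcium fluorescence. Measure: B score of integrated ratio. Controls: assay buffer as low control, maximal DAMGO as high control.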
TRPC6 activator = mouse TRPC6 channel activators, primary screen, cell-based, HEK293, membrane potential dye; Short transient receptor potential channel 6 (Mus musculus), Q61143; HEK293-TRPC6 membrane potential dye fluorescence; stronger effect = higher value; B-score at 10 µM; 310,000 tested, 0.13% active;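 active = B-score of the integrated fluorescence ratio above library mean plus 3 SD, and starting fluorescence ratio within library mean plus 5 SD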;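 note: higher score means more depolarization so channel activation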
TRPC4 PAM = positive allosteric modulators of TRPC4, primary screen, cell-based, mouse TRPC4beta, HEK293 mu-opioid, Fluo-4 calcium | AID 2227, 2009 | 310,000 tested, 0.42% active | Short transient receptor potential channel 4 (Mus musculus), Q9QUQ5 | DAMGO EC20, Fluo-4 Ca2+ flux; stronger effect = higher value | B-score at 10 µM;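 active = B-score of calcium response area above 5 SD of library B-scores, with initial fluorescence ratio within 5 SD of library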
TRPC4 inh = inhibitors of mouse TRPC4 channel, primary screen, Fluo4 calcium, HEK293 TRPC4beta/mu-opioid cells; Short transient receptor potential channel 4 (Mus musculus), Q9QUQ5; DAMGO-evoked Fluo4 calcium flux; stronger effect = lower value; B-score at 10 µM; 300,000 tested, 0.39% active; AID 2247, 2010;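 active = B-score over 3 SD under the library average, no early fluorescence shift, positive overall ratio signal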
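Test system – stable TRPC4beta/mu-opioid receptor HEK293 cells · Probe or stimulus – DAMGO, a submaximal dose followed by a maximal one · Dosing – one concentration per compound · Signal – Fluo4 calcium fluorescence by kinetic imaging, 5 s 1 Hz baseline · Evaluation – per-well B score of integrated baseline-normalized Fluo4 ratio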
HEK293 TRPC6 ctr = parental HEK293 membrane potential modulation, confirmation, counter-screen for TRPC6 modulator project, cell-based. shares compounds with TRPC6 inh. membrane potential dye fluorescence. membrane potential signal change, % at 10 µM. 2,400 tested, 51% active. AID 488924, 2010;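 active = membrane potential signal moves up or down beyond 5 SD from buffer-only wells, on both duplicate plates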
HEK293 MPD ctr 2 = second check of TRPC6 modulator effects in parental HEK293 cells; shares compounds with TRPC6 inh; membrane potential dye fluorescence; after compound, maximal acetylcholine stimulation; inhibition, % at 10 µM; 2,400 tested, 14% active;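 active = membrane potential signal drops by more than 5 SD from the mean control signal, in both duplicate plates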
TRPC4 ctr mod = TRPC4 modulation by TRPC6 hit compounds, confirmation, selectivity assay for TRPC6 modulator project, cell-based, HEK293 TRPC4/mu-opioid, membrane potential dye, mouse; 2,400 tested, 69% active; membrane potential fluorescence; shares compounds with TRPC6 inh; percent change from control (negative = decrease, positive = increase), % at 10 µM;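 active = membrane potential signal moved up or down beyond 5 SD of buffer control wells, in both duplicate plates, actives on both sides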
TRPC4 ctr inh 2 = second check of whether TRPC6 modulators also affect mouse TRPC4; shares compounds with TRPC6 inh; HEK293 TRPC4/mu-opioid, membrane potential dye fluorescence; stimulated with maximal-effect DAMGO; inhibition, % at 10 µM; 2,400 tested, 55% active; AID 488928;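 active = drop in membrane potential signal beyond 5 SD of the control wells in both duplicate plates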;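 note: TRPC4 counter screen for TRPC6 hits run under conditions tuned for TRPC6 not TRPC4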
TRPC6 inh conf = mouse TRPC6 channel inhibitors, confirmation, HEK293 cells, membrane potential dye, duplicate. shares compounds with TRPC6 inh. ACh-evoked depolarization. inhibition, % at 10 µM. 3,300 tested, 43% active. AID 488960, 2010;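 active = fluorescence ratio falls more than 5 SD below the full-stimulation control mean, in both duplicate runs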;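 note: integrated fluorescence ratio of peak minus minimum over baseline after agonist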
TRPC6 act confirm = mouse TRPC6 channel activators, confirmation, HEK293 cells, membrane potential dye, duplicate | 2,800 tested, 11% active | AID 488961, 2010 | activation, % at 10 µM | shares compounds with TRPC6 inh | HEK293-TRPC6 membrane potential dye fluorescence, FDSS;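 active = ratio signal rise beyond 5 SD above unstimulated control wells' mean, seen in both duplicate runs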
Numbers stand for hits; - = inactive; . = no result given.

SMILES	TRPC6 inh	TRPC4 act	TRPC6 activator	TRPC4 PAM	TRPC4 inh	HEK293 TRPC6 ctr	HEK293 MPD ctr 2	TRPC4 ctr mod	TRPC4 ctr inh 2	TRPC6 inh conf	TRPC6 act confirm
Nc1ccc2oc3ccccc3c2c1	-	-	-	-	-	.	.	.	.	.	.
CN(C)CCCN(C(=O)c1cc(Cl)sc1Cl)c1nc2cc3c(cc2s1)OCO3	-5.1	-	-	-	-	-	55%	-	91%	61%	-
CCCCC/C(=N\NC(=O)Nc1ccccc1)c1ccccc1	-	-	-	-	-	.	.	.	.	.	.
CCOC(=O)c1cnc2ccc(C)cc2c1NCCN1CCOCC1	-5.1	-	-	-	-	-	-	15%	34%	42%	-
O=C(Nc1ccc2c(c1)OCCO2)c1ccc(NC(=O)C2CCCO2)cc1 (stereo not drawn)	-5.21	-	-	-	-	-	-	-	-	-	-
COc1cc(/C=C2/C(=O)ON=C2c2ccccc2)ccc1O	-	-	-	-	-	.	.	.	.	.	.
Cc1nc2ccccc2c2c1C(=O)NC2=O	-	-	-	-	-	.	.	.	.	.	.
COc1ccc(-n2cc(CNCCCn3ccnc3)c(-c3cccc(F)c3)n2)cc1	-6	-	-	-	-	-	-	-8.5%	74%	42%	-
COc1ccc(C(=O)Nc2ccc(NC(=O)C3CC3)nc2)cc1	-	-	-	-	-	.	.	.	.	.	.
CCOC(=O)C1CCN(C(=O)COc2ccc3c(C)cc(=O)oc3c2)CC1	-	-	-	-	-	.	.	.	.	.	.
Cn1ccnc1C1CCCCN1Cc1nc(Cc2cccc(C(F)(F)F)c2)no1 (stereo not drawn)	-5.3	-	-	-	-	136%	-	32%	27%	-	.
CCN1CCN(c2nn3c(=O)c4ccccc4nc3c3ccccc23)CC1	-5.3	-	-	-	-	-	-	-	52%	42%	-
Cc1cc(Nc2cc(Cl)cc(Cl)c2)nc(N)n1	-	-	-	-	-	.	.	.	.	.	.
